Compound activity as filed in PubChem.
HTR2A ag – mouse HTR2A agonism via beta-arrestin recruitment; CHO-K1 mHTR2A beta-arrestin complementation, luminescence; percent of 30 µM serotonin response; P35363; activation, % at 7.6 µM; AID 624169; actives 0.66% (n = 360,000);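 active means activation above a run cutoff, the mean activation of all tested compounds plus 3 SD, cut at about 14% in these data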;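 further: 0% = plate median of compound wells and 100% = 30 µM serotonin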
Target sequence (P35363 whole entry, looked up): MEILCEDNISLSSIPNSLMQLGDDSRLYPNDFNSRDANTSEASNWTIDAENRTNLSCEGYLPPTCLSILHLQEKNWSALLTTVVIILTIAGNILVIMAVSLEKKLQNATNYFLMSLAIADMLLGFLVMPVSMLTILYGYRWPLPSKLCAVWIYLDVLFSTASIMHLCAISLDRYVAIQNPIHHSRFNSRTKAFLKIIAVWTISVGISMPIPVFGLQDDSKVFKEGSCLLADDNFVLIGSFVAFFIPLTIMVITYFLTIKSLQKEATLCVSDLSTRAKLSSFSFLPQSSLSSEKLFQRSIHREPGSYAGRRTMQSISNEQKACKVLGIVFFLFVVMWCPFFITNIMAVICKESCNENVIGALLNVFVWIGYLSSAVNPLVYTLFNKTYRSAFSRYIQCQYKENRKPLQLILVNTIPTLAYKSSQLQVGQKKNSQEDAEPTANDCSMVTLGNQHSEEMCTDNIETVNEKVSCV
IMP-1 inh – inhibitors of Pseudomonas aeruginosa IMP-1 metallo-beta-lactamase | inhibition, % at 5.6 µM | actives 0.45% (n = 290,000) | purified IMP-1, nitrocefin hydrolysis, epi-absorbance fluorescence | AID 1556;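 active means inhibition above the mean plus 3 SD of all compounds in the same screening run, cut at about 4.5% in these data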;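 further: 0% = IMP-1 with DMSO and 100% = DMSO wells lacking enzyme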
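System: Purified IMP-1 | Read-out basis: Percent enzyme inhibition | Controls: IMP-1 with DMSO as 0%, enzyme-free DMSO as 100% | Replicates: One well per compound | Doses: 5.6 µM nominal single concentration | Detection: Epi-absorbance fluorescence, 480 nm excitation, 530 nm emission | Incubation: 25 °C, 15 min preincubation, 25 min reaction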
VIM-2 inhibitor – inhibitors of Pseudomonas aeruginosa VIM-2 metallo-beta-lactamase | actives 0.89% (n = 290,000) | inhibition, % at 5.6 µM | purified VIM-2, nitrocefin hydrolysis, epi-absorbance fluorescence;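 active means inhibition above the mean of all tested compounds plus 3 SD, cutoff set per screening run, cut at about 7.5% in these data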;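 further: red hydrolysis product quenches plate fluorescence so inhibitors raise well fluorescence; 0% = enzyme with DMSO and 100% = DMSO without enzyme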
dFosB activator – mouse delta FosB homodimer activation. purified delta FosB, TAMRA-CDK5 oligo fluorescence polarization; percent of positive-control signal above neutral wells. activation, % at 25 µM. actives 0.99% (n = 340,000);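 active means mean activation above about 17%, with every replicate also reaching it, limit read from the data, passing the limit was not always enough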
* hit, by the source's call. Sampled rows, rich in hits. Any-hit rate of the full collection: about 2.5%.

c1ccc(CN2CCC3(CC2)Nc2ccccc2S3)cc1 was read as HTR2A ag -1, IMP-1 inh -4, VIM-2 inhibitor -3 and dFosB activator 0.
Cc1ccccc1NC(=O)c1c([N+](=O)[O-])cnn1C was read as HTR2A ag 1, IMP-1 inh -3, VIM-2 inhibitor 1 and dFosB activator 0.
For CCN(CC(=O)Nc1cccc(OC)c1)C(=O)C1CC(=O)N(Cc2ccccc2Cl)C1 (stereo not drawn) the results were HTR2A ag -1.
For COc1ccc(/C=C2\Sc3ccc(C(=O)NCc4cccnc4)cc3N(C)C2=O)cc1OC the results were HTR2A ag 1, IMP-1 inh -3, VIM-2 inhibitor 11* and dFosB activator -4.
CCN(CCO)c1nc(SC)nc2c1sc1nc(-c3ccco3)c3c(c12)CCC3 was read as HTR2A ag -1, IMP-1 inh 12*, VIM-2 inhibitor 1 and dFosB activator -9.
Screening CC1(C(=O)NS(=O)(=O)C2CC2)CCN(C(=O)c2cc(F)cc(F)c2)C1 (stereo not drawn) returned HTR2A ag 2.
Screening O=C(O)C1CC=CCC1C(=O)Nc1cccc(Cl)c1 (stereo not drawn) returned HTR2A ag 2, IMP-1 inh -2, VIM-2 inhibitor -2 and dFosB activator -4.
`COc1cc2ncnc(NCCCN3CCOCC3)c2cc1OC` gave HTR2A ag 0, IMP-1 inh 1, VIM-2 inhibitor 3 and dFosB activator 8.
For Brc1ccc(C2=Nc3cccc4cccc(c34)N2)o1 the results were HTR2A ag -3, IMP-1 inh -3, VIM-2 inhibitor -5 and dFosB activator 23*.
For Cn1c(SCC(=O)N/N=C/C=C\c2ccccc2[N+](=O)[O-])nc2ccccc21 the results were HTR2A ag 3, IMP-1 inh -5, VIM-2 inhibitor -2 and dFosB activator 20*.
CC(C)CCCCCCCCCCCCC(=O)NCC(=O)NC1C(C)OC(Nc2ncnc3nc[nH]c23)C(O)C1O (stereo not drawn) was read as HTR2A ag 0 and dFosB activator 68*.
`O=Cc1coc2c(ccc3ccccc32)c1=O` gave IMP-1 inh 32* and VIM-2 inhibitor 1.
`CCC/C(=N/NC(=O)c1ccccc1Cl)c1ccccc1` gave HTR2A ag 1, IMP-1 inh -3, VIM-2 inhibitor -2 and dFosB activator -9.
CCn1c(=O)c(C(=O)NNS(=O)(=O)c2ccc(NC(=O)OC)cc2)c(O)c2ccccc21 was read as HTR2A ag 2, IMP-1 inh -3, VIM-2 inhibitor -5 and dFosB activator -5.
O=c1[nH]c(N/N=C/c2ccccc2)nc2ccccc12 was read as HTR2A ag -2, IMP-1 inh -3, VIM-2 inhibitor -3 and dFosB activator -13.
Screening Clc1ccc(C2=NN(c3ccccc3)C(c3ccco3)C2)cc1 (stereo not drawn) returned HTR2A ag 0, IMP-1 inh -1, VIM-2 inhibitor -1 and dFosB activator 2.
For COc1cc2cc(CN(CCN3CCCC3)C(=O)Nc3ccc(F)cc3)c(=O)[nH]c2cc1OC the results were HTR2A ag 3, IMP-1 inh -3, VIM-2 inhibitor -1 and dFosB activator 14.
Screening CN1C(=O)c2ccc(NC(=O)CCS(=O)(=O)c3ccccc3)cc2C1=O returned HTR2A ag 2, IMP-1 inh -2, VIM-2 inhibitor -2 and dFosB activator -4.
Screening COC(=O)c1c(NC(=O)c2ccnn2C)sc(C)c1C returned HTR2A ag 4, IMP-1 inh 4.7*, VIM-2 inhibitor 0 and dFosB activator -2.
`c1ccc(Cc2nnc(N3CCCCC3)c3ccccc23)cc1` gave HTR2A ag 9, IMP-1 inh -1, VIM-2 inhibitor -3 and dFosB activator -8.
`C#CCOCCOCCOCCNc1nc(N2CCN(C(=O)CCCCCCCCCCNC(=O)[C@H]([C@@H](C)CC)n3cc(CCCCCN)nn3)CC2)nc(N2CCN(C(=O)CCCCCCCCCCNC(=O)[C@H]([C@@H](C)CC)n3cc(CCCCN=C(N)N)nn3)CC2)n1` gave HTR2A ag 16* and dFosB activator -265.
Screening CC(C)CC(OC(=O)c1ccc(Cl)nc1)C(=O)NC1CCCC1 (stereo not drawn) returned HTR2A ag -13, IMP-1 inh -5, VIM-2 inhibitor -3 and dFosB activator 2.
Screening CC(=O)n1cc([C@@H]2C=C(C(=O)O)O[C@H](OCc3ccc(CO)cc3)C2)c2ccccc21 returned HTR2A ag -6, IMP-1 inh -1, VIM-2 inhibitor 8.8* and dFosB activator -5.
CCn1cc(CN2CCCC(C(=O)Nc3ccc(-c4cscn4)cc3)C2)c(C)n1 (stereo not drawn) was read as HTR2A ag -1, IMP-1 inh -1, VIM-2 inhibitor 0 and dFosB activator -3.
`c1ccc2c(Nc3ccc(N4CCOCC4)cc3)nc(N3CCOCC3)nc2c1` gave HTR2A ag 2, IMP-1 inh -2, VIM-2 inhibitor 9.4* and dFosB activator -2.
For COc1ccc(Cc2nc3ccc(C(=O)NCc4cccc(C)n4)cc3o2)cc1OC the results were HTR2A ag 14.
`CN1CCC[C@H]1CCNc1ccc2c(=O)c3ccccc3n(C)c2c1` gave HTR2A ag 1 and dFosB activator 8.
Screening CC(=O)N1N=C(c2ccc(Cl)cc2)CC1c1ccco1 (stereo not drawn) returned HTR2A ag -2, IMP-1 inh -1, VIM-2 inhibitor 9.9* and dFosB activator -6.
Screening CC(=O)Nc1cccc(NC(=O)c2cc(-c3cccnc3)nc3ccc(Br)cc23)c1 returned HTR2A ag -2, IMP-1 inh 5.2*, VIM-2 inhibitor 0 and dFosB activator -17.
For COc1cc(C2Nc3cccc4cccc(c34)N2)cc(OC)c1O the results were HTR2A ag -8, IMP-1 inh -1, VIM-2 inhibitor 1 and dFosB activator 41*.
`Cc1nc(N(C)C)c2sc(=S)n(C)c2n1` gave HTR2A ag -3, IMP-1 inh -2, VIM-2 inhibitor 7.9* and dFosB activator -8.
For O=C(NCc1cccs1)C1CCCN(c2nc3ccccc3o2)C1 (stereo not drawn) the results were HTR2A ag -1, IMP-1 inh 4.8*, VIM-2 inhibitor 1 and dFosB activator 5.
Screening C/C=C/C=C/C(=O)Nc1nccs1 returned HTR2A ag -2, IMP-1 inh 0, VIM-2 inhibitor -3 and dFosB activator -11.
`Cc1nnc(NC(=O)c2ccc(N3CCCC3=O)cc2)s1` gave HTR2A ag -4 and dFosB activator -3.
Screening O=C(CSc1c(Cl)cccc1Cl)NC1CCCc2ccccc21 (stereo not drawn) returned HTR2A ag -5, IMP-1 inh 8.0*, VIM-2 inhibitor 1 and dFosB activator -2.
`Cc1cc([N+](=O)[O-])c2c(c1C)C1C=CCC1C(c1ccccn1)N2` (stereo not drawn) gave IMP-1 inh 5.9* and VIM-2 inhibitor 1.
For O=C(Nc1ccc(Nc2ccncc2)cc1)c1ccc(Nc2ccnc3ccc([N+](=O)[O-])cc23)cc1 the results were HTR2A ag 5, IMP-1 inh 21*, VIM-2 inhibitor 36* and dFosB activator inconclusive.
`COc1ccc(OCC(=O)Nc2ccc3oc(-c4ccncc4)nc3c2)cc1` gave HTR2A ag 4, IMP-1 inh -2, VIM-2 inhibitor -2 and dFosB activator 4.
COc1ccc(C(=O)N2CCN(c3ccc(NC(=O)c4ccco4)cc3)CC2)cc1 was read as HTR2A ag 4, IMP-1 inh -2, VIM-2 inhibitor -1 and dFosB activator 1.
